Changes are numbered by the printed parent chain. pIC50: −log10 of the molar value. Active and inactive are the calls of the source. The rule behind the calls is not given here.
How the values were obtained:
[1] = biological target: T1, Aldo-keto reductase family 1 member C4 (Homo sapiens, UniProt P17516); test: Inhibition of recombinant AKR1C4 (unknown origin) assessed as reduction in S-tetralol-induced dehydrogenase activity by measuring NADPH level
T1 sequence (P17516 whole entry): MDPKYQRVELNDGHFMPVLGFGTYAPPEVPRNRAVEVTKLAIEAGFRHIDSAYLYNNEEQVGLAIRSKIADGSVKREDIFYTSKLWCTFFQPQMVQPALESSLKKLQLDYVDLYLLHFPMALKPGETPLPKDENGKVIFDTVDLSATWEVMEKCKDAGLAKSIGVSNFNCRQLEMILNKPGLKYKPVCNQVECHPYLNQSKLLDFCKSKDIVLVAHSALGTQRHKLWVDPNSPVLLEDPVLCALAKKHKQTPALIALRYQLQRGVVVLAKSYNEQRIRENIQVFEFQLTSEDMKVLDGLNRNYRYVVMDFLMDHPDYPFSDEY

[2] = biological target: T2, Carbonyl reductase [NADPH] 1 (Homo sapiens, UniProt P16152); test: Inhibition of CBR1 (unknown origin)
T2 sequence (P16152 whole entry): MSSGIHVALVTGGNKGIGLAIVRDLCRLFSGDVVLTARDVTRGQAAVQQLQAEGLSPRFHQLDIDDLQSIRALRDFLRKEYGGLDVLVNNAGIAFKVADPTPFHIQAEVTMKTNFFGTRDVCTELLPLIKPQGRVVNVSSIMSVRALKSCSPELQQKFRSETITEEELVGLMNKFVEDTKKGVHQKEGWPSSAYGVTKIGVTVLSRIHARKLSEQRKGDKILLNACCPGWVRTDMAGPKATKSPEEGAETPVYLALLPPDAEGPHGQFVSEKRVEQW

[3] = biological target: T3, Aldo-keto reductase family 1 member C2 (Homo sapiens, UniProt P52895); test: Inhibition of recombinant AKR1C2 (unknown origin) assessed as reduction in S-tetralol-induced dehydrogenase activity by measuring NADPH level
T3 sequence (P52895 whole entry): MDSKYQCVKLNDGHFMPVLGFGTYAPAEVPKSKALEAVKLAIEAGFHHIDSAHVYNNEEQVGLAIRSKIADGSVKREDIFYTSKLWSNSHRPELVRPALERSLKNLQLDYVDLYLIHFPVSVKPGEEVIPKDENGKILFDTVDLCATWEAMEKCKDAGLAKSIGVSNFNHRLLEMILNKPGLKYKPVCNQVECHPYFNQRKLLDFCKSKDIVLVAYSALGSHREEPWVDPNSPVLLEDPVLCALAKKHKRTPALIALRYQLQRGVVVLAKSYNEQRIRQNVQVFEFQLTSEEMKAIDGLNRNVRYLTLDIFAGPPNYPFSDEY

[4] = biological target: T4, Aldo-keto reductase family 1 member C3 (Homo sapiens, UniProt P42330); test: Inhibition of recombinant AKR1C3 (unknown origin) assessed as reduction in S-tetralol-induced dehydrogenase activity by measuring NADPH level
T4 sequence (P42330 whole entry): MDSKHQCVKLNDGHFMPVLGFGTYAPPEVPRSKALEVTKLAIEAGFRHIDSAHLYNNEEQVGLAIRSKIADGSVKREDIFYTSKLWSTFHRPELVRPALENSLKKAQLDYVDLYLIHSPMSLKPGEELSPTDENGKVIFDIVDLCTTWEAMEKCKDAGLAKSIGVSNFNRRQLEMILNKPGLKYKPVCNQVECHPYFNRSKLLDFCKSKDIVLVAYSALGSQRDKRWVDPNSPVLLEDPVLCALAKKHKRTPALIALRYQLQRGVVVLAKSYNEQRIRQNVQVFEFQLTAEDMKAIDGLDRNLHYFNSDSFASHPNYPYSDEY

Homo sapiens [5] = species: Homo sapiens; test: Ratio of IC50 for inhibition of recombinant AKR1C2 (unknown origin) inhibition of recombinant AKR1C3 (unknown origin)
[6] = biological target: T5, Aldo-keto reductase family 1 member C1 (Homo sapiens, UniProt Q04828); test: Inhibition of recombinant AKR1C1 (unknown origin) assessed as reduction in S-tetralol-induced dehydrogenase activity by measuring NADPH level
T5 sequence (Q04828 whole entry): T3 sequence (P52895 whole entry) with V38T, H47R, V54L, S87C, M151V, H170R, L172Q

Homo sapiens [7] = species: Homo sapiens; test: Ratio of IC50 for inhibition of recombinant AKR1C1 (unknown origin) inhibition of recombinant AKR1C3 (unknown origin)
Homo sapiens [8] = species: Homo sapiens; test: Ratio of IC50 for inhibition of CBR1 (unknown origin) inhibition of recombinant AKR1C3 (unknown origin)
Homo sapiens [9] = species: Homo sapiens; test: Ratio of IC50 for inhibition of recombinant AKR1C4 (unknown origin) inhibition of recombinant AKR1C3 (unknown origin)
[10] = biological target: T6, Androgen receptor (Homo sapiens) (UniProt P10275); test: Agonistic activity at AR in human 22Rv1 cells assessed as effect on cell number at 1 nM by CCK8 assay; format: cell-based; conditions: CWR22R
T6 sequence (whole entry): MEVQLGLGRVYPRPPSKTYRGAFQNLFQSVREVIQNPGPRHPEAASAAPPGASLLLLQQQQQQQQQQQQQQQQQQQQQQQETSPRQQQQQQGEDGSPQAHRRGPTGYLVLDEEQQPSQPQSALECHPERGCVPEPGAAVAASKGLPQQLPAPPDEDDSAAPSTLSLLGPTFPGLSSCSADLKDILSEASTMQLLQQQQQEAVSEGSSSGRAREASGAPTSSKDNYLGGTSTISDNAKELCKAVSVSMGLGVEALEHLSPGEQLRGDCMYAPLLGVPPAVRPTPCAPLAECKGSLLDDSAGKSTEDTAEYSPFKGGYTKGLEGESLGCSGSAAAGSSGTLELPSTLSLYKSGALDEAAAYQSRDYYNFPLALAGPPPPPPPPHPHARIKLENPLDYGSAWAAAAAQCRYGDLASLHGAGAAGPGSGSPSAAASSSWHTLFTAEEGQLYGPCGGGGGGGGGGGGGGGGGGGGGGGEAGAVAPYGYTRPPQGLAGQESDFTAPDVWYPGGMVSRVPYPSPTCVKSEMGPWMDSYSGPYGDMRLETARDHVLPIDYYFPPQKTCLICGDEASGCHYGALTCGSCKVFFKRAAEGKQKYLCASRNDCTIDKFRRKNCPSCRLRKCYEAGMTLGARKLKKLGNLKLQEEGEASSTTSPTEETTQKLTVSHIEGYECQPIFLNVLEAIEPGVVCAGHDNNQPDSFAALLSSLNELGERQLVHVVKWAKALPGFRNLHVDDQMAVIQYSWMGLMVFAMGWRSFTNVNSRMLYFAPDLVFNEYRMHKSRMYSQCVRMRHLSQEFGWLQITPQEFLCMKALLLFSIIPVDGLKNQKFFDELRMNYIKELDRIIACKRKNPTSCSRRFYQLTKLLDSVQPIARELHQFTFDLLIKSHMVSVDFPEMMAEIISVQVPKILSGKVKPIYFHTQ

PC-3 [11] = test: Inhibition of cell proliferation of human PC3 cells over-expressing AKR1C3 at 1 uM incubated for 72 hrs by alamar blue assay; format: functional, cell-based
CWR22R [12] = test: Inhibition of pregnenolone-induced cell proliferation of human 22Rv1 cells at 10 uM pre-incubated for 2 hrs before pregnenolone stimulation for 72 hrs by alamar blue assay; format: functional, cell-based
In short: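 22Rv1 cells (AKR1C3- and AR-expressing) pretreated 2 h with agents, then cultured 72 h with 20 nM pregnenolone; viable cell number given as percent of pregnenolone-free control.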

CWR22R [13] = test: Inhibition of TMPRSS2 mRNA expression in human 22Rv1 cells at 10 uM pre-incubated for 2 hrs before pregnenolone stimulation for 24 hrs by RT-qPCR analysis; format: functional, cell-based
In short: (§1)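 22Rv1 cells pretreated 2 h with test agents, then stimulated 24 h with 20 nM pregnenolone; AR, TMPRSS2 and PSA mRNA measured by RT-qPCR, given as ratio to pregnenolone-free control.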

CWR22R [14] = test: Inhibition of AR mRNA expression in human 22Rv1 cells at 10 uM pre-incubated for 2 hrs before pregnenolone stimulation for 24 hrs by RT-qPCR analysis; format: functional, cell-based; in short: as §1
CWR22R [15] = test: Inhibition of PSA mRNA expression in human 22Rv1 cells at 10 uM pre-incubated for 2 hrs before pregnenolone stimulation for 24 hrs by RT-qPCR analysis; format: functional, cell-based; in short: as §1
CWR22R [16] = test: Induction of apoptosis in human 22Rv1 cells assessed as effect on cleaved caspase-3 protein expression level at 50 uM pre-incubated for 2 hrs before addition of pregnenolone for 24 hrs by Western blot analysis; format: functional, cell-based
In short: (§2)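 Apoptotic markers in 22Rv1: 2 h pretreatment with or without 10 μM inhibitor and/or 50 μM enzalutamide, then 24 h 20 nM pregnenolone; Bax/Bcl-2 ratio as percent of control; cleaved caspase-3 also by immunofluorescence with DAPI.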

CWR22R [17] = test: Induction of apoptosis in human 22Rv1 cells assessed as effect on Bax protein expression level at 50 uM pre-incubated for 2 hrs before addition of pregnenolone for 24 hrs by Western blot analysis; format: functional, cell-based; in short: as §2
CWR22R [18] = test: Induction of apoptosis in human 22Rv1 cells assessed as effect on cleaved PARP protein expression level at 50 uM pre-incubated for 2 hrs before addition of pregnenolone for 24 hrs by Western blot analysis; format: functional, cell-based; in short: as §2
CWR22R [19] = test: Induction of apoptosis in human 22Rv1 cells assessed as increase in cleaved caspase-3 level at 50 uM pre-incubated for 2 hrs before addition of pregnenolone for 24 hrs by Western blot analysis; format: functional, cell-based; in short: as §2
CWR22R [20] = test: Induction of ROS generation in human 22Rv1 cells at 50 uM by DCFH-DA dye based flow cytometric analysis; format: functional, cell-based
In short: (§3)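 22Rv1 cells exposed 3 h to 10 μM inhibitor and/or abiraterone, or 50 μM enzalutamide; intracellular ROS by flow cytometry as DCF-positive cells, percent of vehicle control.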

CWR22R [21] = test: Induction of cell death in human 22Rv1 cells 50 uM pre-incubated for 2 hrs before addition of pregnenolone for 24 hrs; format: functional, cell-based
CWR22R [22] = test: Induction of ROS generation in human 22Rv1 cells at 10 uM by DCFH-DA dye based flow cytometric analysis; format: functional, cell-based; in short: as §3
CWR22R [23] = test: Induction of apoptosis in human 22Rv1 cells pre-incubated for 2 hrs before addition of pregnenolone for 24 hrs; format: functional, cell-based
PC-3 [24] = conditions: Homo sapiens, at 10 µM

## N=c1oc2c(O)cccc2cc1C(=O)Nc1ccccc1C(F)(F)F
[1]
  pIC50: < 5.00
[2]
  pIC50: 7.12
[3]
  pIC50: < 5.00
[4]
  pIC50: 7.70
Homo sapiens [5]
  Ratio IC50: > 500
[6]
  pIC50: < 5.00
Homo sapiens [7]
  Ratio IC50: > 500
Homo sapiens [8]
  Ratio IC50: 4
Homo sapiens [9]
  Ratio IC50: > 500

## N=c1oc2c(O)cccc2cc1C(=O)Nc1cccc(Cl)c1
[1]
  pIC50: < 5.00
[2]
  pIC50: 6.92
[3]
  pIC50: < 5.00
[4]
  pIC50: 7.34
Homo sapiens [5]
  Ratio IC50: > 220
[6]
  pIC50: < 5.00
Homo sapiens [7]
  Ratio IC50: > 220
[10]
  Activity: inactive
Homo sapiens [8]
  Ratio IC50: 3
Homo sapiens [9]
  Ratio IC50: > 220

## N=c1oc2c(O)cccc2cc1C(=O)Nc1ccccc1Cl
[1]
  pIC50: < 5.00
[2]
  pIC50: 7.47
[3]
  pIC50: < 5.00
[4]
  pIC50: 7.25
Homo sapiens [5]
  Ratio IC50: > 180
[6]
  pIC50: < 5.00
Homo sapiens [7]
  Ratio IC50: > 180
[10]
  Activity: inactive
Homo sapiens [8]
  Ratio IC50: 0.6
Homo sapiens [9]
  Ratio IC50: > 180

## COC[C@H]1OC(=O)c2coc3c2[C@@]1(C)C1=C(C3=O)[C@@H]2CCC(=O)[C@@]2(C)C[C@H]1OC(C)=O
PC-3 [11]
  inhibition: Active

## CC(C)C(=O)Nc1ccc([N+](=O)[O-])c(C(F)(F)F)c1
CWR22R [12]
  inhibition: Active
CWR22R [13]
  inhibition: Active
CWR22R [14]
  inhibition: Active
CWR22R [15]
  inhibition: Active

## CNC(=O)c1ccc(N2C(=S)N(c3ccc(C#N)c(C(F)(F)F)c3)C(=O)C2(C)C)cc1F
CWR22R [16]
  Activity: Active
CWR22R [12]
  inhibition: Active
CWR22R [17]
  Activity: Active
CWR22R [13]
  inhibition: Active
CWR22R [18]
  Activity: Active
CWR22R [19]
  Activity: Active
CWR22R [20]
  Activity: Active
CWR22R [14]
  inhibition: Active
CWR22R [15]
  inhibition: Active
CWR22R [21]
  Activity: Active

## C[C@]12CC[C@H](O)CC1=CC[C@@H]1[C@@H]2CC[C@]2(C)C(c3cccnc3)=CC[C@@H]12
CWR22R [22]
  Activity: Active
CWR22R [12]
  inhibition: Active
CWR22R [13]
  inhibition: Active
CWR22R [23]
  Activity: Active
CWR22R [14]
  inhibition: Active
CWR22R [15]
  inhibition: Active

## N#CC(=C(/N)Sc1ccccc1N)/C(C#N)=C(\N)Sc1ccccc1N
PC-3 [24]
  inhibition: inactive

## N=c1oc2c(O)cccc2cc1C(=O)Nc1cccc(F)c1
[1]
  pIC50: < 5.00
[2]
  pIC50: 6.43
[3]
  pIC50: < 5.00
[4]
  pIC50: 7.54
Homo sapiens [5]
  Ratio IC50: > 340
[6]
  pIC50: < 5.00
Homo sapiens [7]
  Ratio IC50: > 340
[10]
  Activity: inactive
Homo sapiens [8]
  Ratio IC50: 13
Homo sapiens [9]
  Ratio IC50: > 340

Reference: ChEMBL document CHEMBL4619820, “Development of Novel AKR1C3 Inhibitors as New Potential Treatment for Castration-Resistant Prostate Cancer” (J Med Chem, 2020)
